Assay results from ChEMBL document CHEMBL4350963, “Discovery and Lead-Optimization of 4,5-Dihydropyrazoles as Mono-Kinase Selective, Orally Bioavailable and Efficacious Inhibitors of Receptor Interacting Protein 1 (RIP1) Kinase” (J Med Chem, 2019).
Converted amounts (≈) assume the structure as drawn.

Key:
[1] = Chromatographic hydrophobicity index, log D of the compound at pH 7.4 by reverse-phase HPLC analysis; format: physicochemical; conditions: buffer
Method in brief: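 Log D at pH 7.4 was calculated from the retention time on a fast-gradient reverse-phase HPLC run.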

[2] = AUC (0 to infinity) in rat at 2 mg/kg, po; format: ADME, organism-based; design: dose 2 mg/kg, route oral, time infinity; conditions: in vivo
Method in brief: (§1)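 Rat pharmacokinetics: the iv arm was dosed at 1 mg/kg in 5% DMSO/20% Cavitron aqueous solution. The oral arm was dosed at 2 mg/kg in 5% DMSO/6% Cavitron aqueous solution. Bioavailability was calculated non-crossover, from average exposures in separate oral and iv studies.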

[3] = Tmax in rat at 2 mg/kg, po; format: ADME, organism-based; conditions: in vivo
[4] = Cmax in rat at 2 mg/kg, po; format: ADME, organism-based; design: dose 2 mg/kg, route oral; conditions: in vivo; method in brief: as §1
[5] = Volume of distribution at steady state in rat at 1 mg/kg, iv; format: ADME, organism-based; conditions: in vivo, read-out: Vdss
[6] = AUC (0 to infinity) in rat at 1 mg/kg, iv; format: ADME, organism-based; design: dose 1 mg/kg, time infinity, route intravenous; conditions: in vivo; method in brief: as §1
[7] = Oral bioavailability in rat at 2 mg/kg; format: ADME, organism-based; conditions: in vivo
[8] = Solubility of the compound in fasted state simulated intestinal fluid measured after 4 hrs using crystalline sample; format: physicochemical
[9] = Unbound brain to blood concentration ratio in C57BL/6 mouse at 9.6 to 96 mg/kg/day added to chow pellets; format: ADME, organism-based; conditions: po, read-out: K(p,uu,brain)
[10] = Time at which mouse plasma concentration stays above in vitro IC50 for RIP1 in mouse L929 cells assessed as reduction in TNFalpha/QVD-Oph-induced necroptosis in mouse at 10 mg/kg/day added to chow pellets; format: ADME, organism-based; conditions: in vivo
[11] = Time at which mouse plasma concentration stays above in vitro IC90 for RIP1 in mouse L929 cells assessed as reduction in TNFalpha/QVD-Oph-induced necroptosis in mouse at 100 mg/kg/day added to chow pellets; format: ADME, organism-based; conditions: in vivo

Row | chromatographic logD [1] | SMILES | other results
1 | 4.7 | O=C(C1CCC1)N1N=CCC1c1ccccc1 (stereo unspecified) | 
2 | 6.4 | Cc1ccc(C2CC=NN2C(=O)C(C)(C)C)cc1 (stereo unspecified) | 
3 | 1.4 | CC(C)(CN)C(=O)N1N=CCC1c1ccccc1 (stereo unspecified) | 
4 | 6.5 | C[C@@H]1C=NN(C(=O)C(C)(C)C)[C@@H]1c1ccccc1 | 
5 | 3.2 | CC(C)(C)C(=O)N1N=CCC1c1cccnc1 (stereo unspecified) | AUC(0-inf) [2]: 260 ng·h/mL; Tmax [3]: 5 min; Cmax [4]: 360 ng/mL
6 | 3.2 | CC(C)(C)C(=O)N1N=CCC1c1ccncc1 (stereo unspecified) | 
7 | 3.4 | CC(C)(CO)C(=O)N1N=CCC1c1ccccc1 (stereo unspecified) | 
8 | 5.6 | CC(C)(C)C(=O)N1CCSC1c1ccccc1 (stereo unspecified) | 
9 | 2.5 | CC(C)(C)C(=O)N1CCNCC1c1ccccc1 (stereo unspecified) | 
10 | 8.3 | CC(C)(C)C(=O)n1nccc1-c1ccccc1 | 
11 | 4.7 | CC(C)(C)C(=O)N1CCOCC1c1ccccc1 (stereo unspecified) | 

Continued, compound first:

Row | SMILES | chromatographic logD [1] | other results
12 | CC(C)(C)C(=O)N1N=CCC1c1ccc(S(C)(=O)=O)cc1 (stereo unspecified) | 4.1 | 
13 | CC(C)(C)C(=O)N1N=CCC1c1cocn1 (stereo unspecified) | 3 | AUC(0-inf) [2]: 200 ng·h/mL; Tmax [3]: 5 min; Cmax [4]: 345 ng/mL
14 | O=C(C1CCN(c2ccncn2)CC1)N1N=CC[C@H]1c1ccccc1 | 3.2 | 
15 | CC(C)(C)C(=O)N1N=CCC1c1cc[nH]n1 (stereo unspecified) | 2.7 | 
16 | CC(C)(C)C(=O)N1N=CCC1c1c[nH]cn1 (stereo unspecified) | 1.7 | 
17 | O=C(C1CCCCC1)N1CCC(C(=O)N2N=CCC2c2ccccc2)CC1 (stereo unspecified) | 5.4 | 
18 | N#Cc1cnc(N2CCC(C(=O)N3N=CC[C@H]3c3cc(F)cc(F)c3)CC2)cn1 | 5.2 | Vd [5]: 6.1 L/kg; AUC(0-inf) [6]: 400 ng·h/mL; bioavailability [7]: 99%; Tmax [3]: 38 min; Cmax [4]: 73 ng/mL
19 | O=C(c1ccncc1)N1N=CCC1c1ccccc1 (stereo unspecified) | 2.7 | 
20 | CN1CCC(C2CC=NN2C(=O)C(C)(C)C)CC1 (stereo unspecified) | 1.4 | 
21 | O=C(C1CCN(c2ccccn2)CC1)N1N=CC[C@H]1c1ccccc1 | 5.1 | 
22 | Cc1nnc(N2CCC(C(=O)N3N=CC[C@H]3c3ccccc3)CC2)o1 | 3.2 | Vd [5]: 1.6 L/kg; AUC(0-inf) [6]: 800 ng·h/mL
23 | O=C(C1CCN(c2ncccn2)CC1)N1N=CC[C@H]1c1ccccc1 | 4.7 | 
24 | O=C(C1CCCC1)N1N=CCC1c1ccccc1 (stereo unspecified) | 5.4 | 
25 | O=C(C1CCN(C(=O)C(F)(F)F)CC1)N1N=CCC1c1ccccc1 (stereo unspecified) | 4.9 | 
26 | O=C(c1c[nH]nn1)N1CCC(C(=O)N2N=CCC2c2ccccc2)CC1 (stereo unspecified) | 2 | Vd [5]: 1.3 L/kg; AUC(0-inf) [6]: 450 ng·h/mL
27 | CC(C)(C)C(=O)N1N=CCC1C1CCCC1 (stereo unspecified) | 6.7 | 
28 | O=C(C1CCCCC1)N1N=CCC1c1ccccc1 (stereo unspecified) | 5.9 | 
29 | CC(C)(C)C(=O)N1N=CCC1C1CCOCC1 (stereo unspecified) | 4.1 | 
30 | O=C(C1CCOCC1)N1N=CCC1c1ccccc1 (stereo unspecified) | 3.1 | AUC(0-inf) [2]: 44 ng·h/mL; Tmax [3]: 5 min; Cmax [4]: 95 ng/mL
31 | CC(=O)N1CCC(C(=O)N2N=CC[C@H]2c2ccccc2)CC1 | 2.5 | Vd [5]: 1.7 L/kg; AUC(0-inf) [6]: 420 ng·h/mL; solubility thermodynamic at 4 h [8]: 7400 µg/mL (≈ 24.7 mM); AUC(0-inf) [2]: 1600 ng·h/mL; Tmax [3]: 30 min; Cmax [4]: 795 ng/mL
32 | O=C(C1CCOC1)N1N=CCC1c1ccccc1 (stereo unspecified) | 3 | 
33 | Cc1ccc(C2CC=NN2C(=O)C(C)(C)C)cc1F (stereo unspecified) | 6.6 | 
34 | N#Cc1cc(N2CCC(C(=O)N3N=CC[C@H]3c3cc(F)cc(F)c3)CC2)ncn1 | 5 | Vd [5]: 4.6 L/kg; AUC(0-inf) [6]: 410 ng·h/mL; bioavailability [7]: 88%; Kp uu [9]: 2.5; Time [10]: > 24 h; Tmax [3]: 30 min; Time [11]: > 24 h; Cmax [4]: 215 ng/mL
